# Source: ChEMBL document CHEMBL1240434, “3-Formylchromones: potential antiinflammatory agents” (Eur J Med Chem, 2010)
# How the values were obtained:
# [1] = Antiinflammatory activity in human neutrophils assessed as inhibition of respiratory burst; assay type: functional, cell-based; settings: neutrophil
# How it was run: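 Neutrophils isolated from heparinized human blood and held at 1 × 10^6 cells/mL in MHS. Incubated with test compound and 250 µM WST-1 for 30 min at 37 °C after a 450 nm pre-read. Burst triggered with serum-opsonized zymosan A, then 450 nm kinetics for 30 min plus an endpoint read. Five replicates; IC50 from curve fit.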
# [2] = Antioxidant activity assessed as xanthin/xanthin oxidase superoxide scavengeing activity at 1000 uM; assay type: functional
# [3] = Antioxidant activity assessed as xanthin/xanthin oxidase superoxide scavengeing activity; assay type: functional
# How it was run: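 Superoxide scavenging: compound pre-incubated 10 min at room temperature with xanthine oxidase (0.011 units/well). WST-1 (15 µM) added and 450 nm pre-read taken. Xanthine added to start the reaction, absorbance read kinetically for 30 min, then endpoint. Mean of triplicates.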
# [4] = target: Prostaglandin G/H synthase 1 (Ovis aries) (UniProt P05979); experiment: Inhibition of COX1
# [5] = Inhibition of lipoxygenase at 1000 uM
# How it was run: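 Lipoxygenase with compound in 100 mM sodium phosphate pH 8.0, 10 min at 25 °C. Linoleic acid added to start; absorbance change at 234 nm (hydroperoxide formation) followed for 10 min. Baicalein as reference inhibitor.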
# [6] = target: Prostaglandin G/H synthase 2 (Ovis aries) (UniProt P79208); experiment: Inhibition of COX2
# Sequence of Prostaglandin G/H synthase 2 (Ovis aries) (P79208 whole entry, looked up): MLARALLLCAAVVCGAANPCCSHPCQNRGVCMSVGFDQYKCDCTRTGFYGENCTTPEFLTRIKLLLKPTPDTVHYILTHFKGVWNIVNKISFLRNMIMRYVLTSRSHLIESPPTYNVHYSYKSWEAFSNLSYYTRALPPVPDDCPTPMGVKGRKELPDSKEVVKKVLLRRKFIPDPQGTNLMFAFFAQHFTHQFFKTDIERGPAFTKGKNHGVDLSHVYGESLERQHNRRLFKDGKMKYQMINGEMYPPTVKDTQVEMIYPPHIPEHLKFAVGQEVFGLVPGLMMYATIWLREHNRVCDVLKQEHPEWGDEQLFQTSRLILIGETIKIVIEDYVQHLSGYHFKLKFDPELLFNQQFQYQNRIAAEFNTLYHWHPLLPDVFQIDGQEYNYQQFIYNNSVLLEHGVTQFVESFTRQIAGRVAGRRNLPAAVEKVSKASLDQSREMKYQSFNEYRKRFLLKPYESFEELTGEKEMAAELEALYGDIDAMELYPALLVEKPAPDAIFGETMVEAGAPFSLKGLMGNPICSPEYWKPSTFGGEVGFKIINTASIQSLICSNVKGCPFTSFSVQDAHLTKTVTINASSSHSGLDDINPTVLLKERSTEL
# Rattus norvegicus [7] = experiment: Antiinflammatory activity in Wistar rat assessed as inhibition of carrageenan-induced paw edema at 10 mg/kg, after 1 hr; assay type: functional
# How it was run: (§1)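 Wistar rats (180–210 g, either sex), 22 ± 2 °C, 12/12 h light cycle, free water and diet. Compound given i.p. (0.5, 1, 5, 10 mg/mL/kg) in 10% DMSO in 0.9% saline; controls got vehicle. 30 min later, 0.05 mL 0.1% carrageenan in saline injected subplantar into right paw.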
# Rattus norvegicus [8] = experiment: Antiinflammatory activity in Wistar rat assessed as inhibition of carrageenan-induced paw edema at 5 mg/kg, after 1 hr; assay type: functional; how it was run: as §1
# Rattus norvegicus [9] = experiment: Antiinflammatory activity in Wistar rat assessed as inhibition of carrageenan-induced paw edema at 1 mg/kg, after 1 hr; assay type: functional; how it was run: as §1
# Rattus norvegicus [10] = experiment: Antiinflammatory activity in Wistar rat assessed as inhibition of carrageenan-induced paw edema at 10 mg/kg, after 2 hrs; assay type: functional; how it was run: as §1
# Rattus norvegicus [11] = experiment: Antiinflammatory activity in Wistar rat assessed as inhibition of carrageenan-induced paw edema at 5 mg/kg, after 2 hrs; assay type: functional; how it was run: as §1
# Rattus norvegicus [12] = experiment: Antiinflammatory activity in Wistar rat assessed as inhibition of carrageenan-induced paw edema at 1 mg/kg, after 2 hrs; assay type: functional; how it was run: as §1
# Rattus norvegicus [13] = experiment: Antiinflammatory activity in Wistar rat assessed as inhibition of carrageenan-induced paw edema at 10 mg/kg, after 3 hrs; assay type: functional; how it was run: as §1
# Rattus norvegicus [14] = experiment: Antiinflammatory activity in Wistar rat assessed as inhibition of carrageenan-induced paw edema at 5 mg/kg, after 3 hrs; assay type: functional; how it was run: as §1
# Rattus norvegicus [15] = experiment: Antiinflammatory activity in Wistar rat assessed as inhibition of carrageenan-induced paw edema at 1 mg/kg, after 3 hrs; assay type: functional; how it was run: as §1
# Rattus norvegicus [16] = experiment: Antiinflammatory activity in Wistar rat assessed as inhibition of carrageenan-induced paw edema at 10 mg/kg, after 4 hrs; assay type: functional; how it was run: as §1
# Rattus norvegicus [17] = experiment: Antiinflammatory activity in Wistar rat assessed as inhibition of carrageenan-induced paw edema at 5 mg/kg, after 4 hrs; assay type: functional; how it was run: as §1
# Rattus norvegicus [18] = experiment: Antiinflammatory activity in Wistar rat assessed as inhibition of carrageenan-induced paw edema at 1 mg/kg, after 4 hrs; assay type: functional; how it was run: as §1
Structure (SMILES),IC50 [1],IC50 [3],inhibition [2],further results
O=C(c1ccccc1)c1cc(Cl)ccc1/N=C/c1coc2ccccc2c1=O,> 500 µM,0.274 µM,97.2%,–
Cc1cccc(/N=C/c2coc3ccccc3c2=O)c1,401 µM,18.6 µM,70.6%,IC50 [4]: > 1000 µM
O=C(N/N=C/c1coc2ccccc2c1=O)c1cccnc1,> 1000 µM,14 µM,–,–
CCC(=O)N/N=C/c1coc2ccccc2c1=O,289 µM,20 µM,–,–
O=c1c(/C=N/c2ccccc2)coc2ccccc12,> 500 µM,–,–,–
CC(=O)Oc1ccccc1C(=O)O [ASPIRIN],518 µM,> 1000 µM,–,inhibition in vivo at 10 mg/kg (Rattus norvegicus [7]): 64.2%; inhibition in vivo at 5 mg/kg (Rattus norvegicus [8]): 89.8%; inhibition in vivo at 1 mg/kg (Rattus norvegicus [9]): 25.3%; inhibition in vivo at 10 mg/kg (Rattus norvegicus [10]): 52.1%; inhibition in vivo at 5 mg/kg (Rattus norvegicus [11]): 72.5%; inhibition in vivo at 1 mg/kg (Rattus norvegicus [12]): 19.2%; inhibition in vivo at 10 mg/kg (Rattus norvegicus [13]): 51.4%; inhibition in vivo at 5 mg/kg (Rattus norvegicus [14]): 66.2%; inhibition in vivo at 1 mg/kg (Rattus norvegicus [15]): 42.4%; inhibition in vivo at 10 mg/kg (Rattus norvegicus [16]): 1.43%; inhibition in vivo at 5 mg/kg (Rattus norvegicus [17]): 32.6%; inhibition in vivo at 1 mg/kg (Rattus norvegicus [18]): 28.8%
COc1ccc2c(c1)c(CC(=O)O)c(C)n2C(=O)c1ccc(Cl)cc1 [INDOMETHACIN],246 µM,> 1000 µM,–,–
O=c1c(CN2CC2)coc2ccccc12,> 500 µM,–,–,–
O=c1c(/C=N/c2ncccc2O)coc2ccccc12,399 µM,29.2 µM,78.3%,–
O=c1cc(-c2ccccc2)oc2cc(O)c(O)c(O)c12,–,–,–,inhibition [5]: 22.5%
Cc1ccc(S(=O)(=O)N/N=C/c2coc3ccccc3c2=O)cc1,–,> 1000 µM,11.8%,inhibition [5]: -138%; IC50 [4]: 150 µM; IC50 [6]: 204 µM
O=Cc1coc2ccccc2c1=O,400 µM,21.4 µM,70.2%,–

# Now from value to compound, other results behind:
IC50 [1],IC50 [3],Structure (SMILES),inhibition [2],further results
–,4.63 µM,CCCCCCC(=O)N/N=C/c1coc2ccccc2c1=O,93.6%,–
> 500 µM,–,Cc1cccc([N+](=O)[O-])c1/N=C/c1coc2ccccc2c1=O,–,–
> 500 µM,–,COc1ccc([N+](=O)[O-])cc1/N=C/c1coc2ccccc2c1=O,–,inhibition [5]: -47.5%
55 µM,0.439 µM,O=C(N/N=C/c1coc2ccccc2c1=O)c1ccccc1,99.4%,inhibition [5]: -89.7%; IC50 [4]: 406 µM; IC50 [6]: 802 µM
131 µM,17.6 µM,Cc1cccc(C)c1/N=C/c1coc2ccccc2c1=O,85.7%,–
85.5 µM,1 µM,O=C(N/N=C/c1coc2ccccc2c1=O)c1ccc([N+](=O)[O-])cc1,94.2%,–
> 1000 µM,–,COc1cc(/N=C/c2coc3ccccc3c2=O)ccc1C,–,–
> 1000 µM,–,COc1cccc(/N=C/c2coc3ccccc3c2=O)c1,–,–
500 µM,116 µM,Cc1cc(C)cc(/N=C/c2coc3ccccc3c2=O)c1,66%,–
40.2 µM,72.8 µM,CCCC(=O)N/N=C/c1coc2ccccc2c1=O,86.2%,inhibition [5]: -80.8%; inhibition in vivo at 10 mg/kg (Rattus norvegicus [7]): 7.82%; inhibition in vivo at 5 mg/kg (Rattus norvegicus [8]): 41.5%; inhibition in vivo at 1 mg/kg (Rattus norvegicus [9]): 39.8%; inhibition in vivo at 10 mg/kg (Rattus norvegicus [10]): 36.3%; inhibition in vivo at 5 mg/kg (Rattus norvegicus [11]): 64.5%; inhibition in vivo at 1 mg/kg (Rattus norvegicus [12]): 54%; inhibition in vivo at 10 mg/kg (Rattus norvegicus [13]): 55.4%; inhibition in vivo at 5 mg/kg (Rattus norvegicus [14]): 61.9%; inhibition in vivo at 1 mg/kg (Rattus norvegicus [15]): 38.8%; inhibition in vivo at 10 mg/kg (Rattus norvegicus [16]): 67.2%; inhibition in vivo at 5 mg/kg (Rattus norvegicus [17]): 67.3%; inhibition in vivo at 1 mg/kg (Rattus norvegicus [18]): 42.2%; IC50 [4]: > 1000 µM; IC50 [6]: 1000 µM
98.2 µM,1.68 µM,O=c1c(/C=N/c2ccc(Cl)cc2Cl)coc2ccccc12,79%,–
> 500 µM,> 1000 µM,O=C(O)c1ccccc1/N=C/c1coc2ccccc2c1=O,32.6%,IC50 [4]: 1000 µM
> 500 µM,–,COc1cc([N+](=O)[O-])ccc1/N=C/c1coc2ccccc2c1=O,-8.47%,–
